Key:
Rattus norvegicus [1] = test: Compound was evaluated for the hypolipidemic activity at 20 mg/kg per day orally for 14 days on cholesterol content in rat LDL; format: functional; conditions: route oral
Procedure, shortened: (§1)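 Male Sprague–Dawley rats (~300 g) were dosed orally each day. Blood was drawn from the abdominal vein. Lipoprotein fractions (chylomicron, VLDL, LDL, HDL) were separated by the Hatch–Lees and Havel methods. Each fraction was assayed for cholesterol, triglyceride (enzymatic kit), neutral lipids, phospholipids and Lowry protein. Values are % of 1% CMC vehicle control, N = 6.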

Mus musculus [2] = test: In Vivo effect for the hypolipidemic activity on Hepatic lipoprotein lipase in CF1 mice after 16 days administered orally at a dose of 20 mg/kg; format: functional; conditions: route oral
Procedure, shortened: (§2)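 CF1 male mice are dosed orally at 10–60 mg/kg per day for 16 days, with 1% CMC as the control vehicle. Liver is homogenized at 10% in 0.25 M sucrose + 0.001 M EDTA, pH 7.2. Enzymes are assayed by literature methods, with Lowry protein. Activity is given as % of control (X ± SD, N = 6), with p from Student's t test.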

Rattus norvegicus [3] = test: Compound was evaluated for the hypolipidemic activity at 20 mg/kg per day orally for 14 days on protein content in rat VLDL; format: functional; conditions: route oral; procedure, shortened: as §1
Mus musculus [4] = species: Mus musculus; test: In Vitro evaluation for the CF1 liver enzyme activity on Hepatic lipoprotein lipase at concentration 200 uM; format: functional
Procedure, shortened: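 Mouse liver enzymes assayed in vitro on 10% homogenates of CF1 male mouse liver, with test drug added at 50–200 μM. Each enzyme follows a published procedure. Protein is measured by Lowry. Activity is given as % of untreated control (X ± SD, N = 6).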

Rattus norvegicus [5] = test: Compound was evaluated for the hypolipidemic activity at 20 mg/kg per day orally for 14 days on triglycerides content in rat feces.; format: functional; conditions: route oral
Procedure, shortened: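 Male Sprague–Dawley rats were dosed orally for 14 days. Liver, small intestine and a 24-h fecal collection were lipid-extracted. Extracts were assayed for cholesterol (modified Liebermann–Burchard), triglyceride (enzymatic kit), neutral lipids, phospholipids and protein. Values are % of 1% CMC vehicle control, mean ± SD, N = 6.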

Rattus norvegicus [6] = test: Compound was evaluated for the hypolipidemic activity at 20 mg/kg per day orally for 14 days on triglycerides content in rat VLDL; format: functional; conditions: route oral; procedure, shortened: as §1
Mus musculus [7] = test: Compound was evaluated for the hypolipidemic activity in CF1 male mice at a dose of 40 mg/kg orally for Serum cholesterol at 9th day; format: functional; conditions: route oral
Procedure, shortened: (§3)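 CF1 male mice received the agent orally in 1% CMC at 10–60 mg/kg per day. Tail-vein blood was taken on days 9 and 16. Serum cholesterol was measured by modified Liebermann–Burchard on duplicate 25-µL samples, and serum triglyceride on day 16 in duplicate 50-µL samples. Values are % of vehicle control, mean ± SD, N = 6; Student's t test.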

Mus musculus [8] = test: Compound was evaluated for the hypolipidemic activity in CF1 male mice at a dose of 40 mg/kg orally for Serum cholesterol at 16th day; format: functional; conditions: route oral; procedure, shortened: as §3
Mus musculus [9] = species: Mus musculus; test: In Vitro evaluation for the CF1 liver enzyme activity on Acetyl-CoA carboxylase at concentration 50 uM; format: functional
Procedure, shortened: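 Liver was taken from CF1 male mice and made into 10% homogenates, which were incubated with test compound at 50, 100 or 200 µM. Each enzyme was assayed by its literature method, and protein was measured by Lowry. N = 6. Activity is expressed as % of untreated control ± SD.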

[10] = target: T1, 3-hydroxy-3-methylglutaryl-coenzyme A reductase (Mus musculus) (UniProt Q01237); test: In Vivo effect for the hypolipidemic activity on HMG-CoA reductase in CF1 mice after 16 days of oral administration at a dose of 20 mg/kg; format: organism-based; set-up: dose 20 mg/kg; procedure, shortened: as §2
T1 sequence (whole entry): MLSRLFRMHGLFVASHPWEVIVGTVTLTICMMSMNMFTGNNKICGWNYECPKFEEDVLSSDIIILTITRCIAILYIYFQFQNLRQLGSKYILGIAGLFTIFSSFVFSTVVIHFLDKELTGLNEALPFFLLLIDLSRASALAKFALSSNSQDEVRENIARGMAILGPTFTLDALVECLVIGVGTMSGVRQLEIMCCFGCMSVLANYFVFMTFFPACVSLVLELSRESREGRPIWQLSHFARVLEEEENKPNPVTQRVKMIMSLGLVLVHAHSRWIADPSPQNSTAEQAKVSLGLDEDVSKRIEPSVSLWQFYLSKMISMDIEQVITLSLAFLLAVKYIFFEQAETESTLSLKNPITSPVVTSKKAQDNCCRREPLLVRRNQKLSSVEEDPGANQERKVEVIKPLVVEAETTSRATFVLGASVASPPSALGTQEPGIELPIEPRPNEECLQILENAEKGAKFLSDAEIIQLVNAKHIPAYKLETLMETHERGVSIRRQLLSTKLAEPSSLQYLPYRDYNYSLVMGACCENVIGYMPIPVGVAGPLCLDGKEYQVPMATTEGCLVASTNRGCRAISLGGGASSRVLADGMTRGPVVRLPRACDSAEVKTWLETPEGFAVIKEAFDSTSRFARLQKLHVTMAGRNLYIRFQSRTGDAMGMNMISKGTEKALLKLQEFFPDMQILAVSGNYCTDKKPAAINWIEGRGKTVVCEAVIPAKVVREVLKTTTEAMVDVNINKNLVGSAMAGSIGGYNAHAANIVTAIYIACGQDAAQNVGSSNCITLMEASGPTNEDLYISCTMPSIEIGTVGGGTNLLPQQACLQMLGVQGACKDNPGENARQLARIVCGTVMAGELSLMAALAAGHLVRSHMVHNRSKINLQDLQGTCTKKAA

[11] = target: Acetyl-coenzyme A synthetase, cytoplasmic (Mus musculus) (UniProt Q9QXG4); test: In Vivo effect for the hypolipidemic activity on Acetyl-coenzyme A synthetase in CF1 mice after 16 days of oral administration at a dose of 60 mg/kg; format: functional, organism-based; set-up: dose 60 mg/kg; procedure, shortened: as §2
Rattus norvegicus [12] = test: Compound was evaluated for the hypolipidemic activity at 20 mg/kg per day orally for 14 days on neutral lipids content in rat HDL; format: functional; conditions: route oral; procedure, shortened: as §1
Mus musculus [13] = test: Compound was evaluated for the hypolipidemic activity in CF1 male mice at a dose of 40 mg/kg orally for Serum triglyceride at 16th day; format: functional; conditions: route oral; procedure, shortened: as §3
[14] = target: Cholesterol 7-alpha-hydroxylase (Cytochrome P450 7A1) (Mus musculus, UniProt Q64505); test: In vivo effect on Cholesterol 7-alpha-hydroxylase activity in CF1 mice after 16 days at 60 mg/kg oral dose; format: functional, organism-based; set-up: dose 60 mg/kg, route oral; conditions: read-out: Control; procedure, shortened: as §2
Sequence of Cholesterol 7-alpha-hydroxylase (Cytochrome P450 7A1) (Q64505 whole entry): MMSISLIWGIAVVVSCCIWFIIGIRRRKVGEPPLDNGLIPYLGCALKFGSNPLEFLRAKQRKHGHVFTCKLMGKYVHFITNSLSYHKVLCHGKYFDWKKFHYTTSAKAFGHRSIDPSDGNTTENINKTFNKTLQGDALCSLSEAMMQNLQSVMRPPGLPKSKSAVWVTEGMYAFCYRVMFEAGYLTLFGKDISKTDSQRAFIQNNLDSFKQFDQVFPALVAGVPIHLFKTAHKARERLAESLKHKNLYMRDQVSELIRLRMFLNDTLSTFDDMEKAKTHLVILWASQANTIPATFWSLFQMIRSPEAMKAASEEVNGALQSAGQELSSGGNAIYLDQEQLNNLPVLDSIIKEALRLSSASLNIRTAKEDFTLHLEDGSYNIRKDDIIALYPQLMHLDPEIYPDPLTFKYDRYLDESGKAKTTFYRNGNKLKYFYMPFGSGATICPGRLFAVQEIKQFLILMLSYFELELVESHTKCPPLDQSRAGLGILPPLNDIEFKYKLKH

Sequence of Acetyl-coenzyme A synthetase, cytoplasmic (Mus musculus) (Q9QXG4 whole entry): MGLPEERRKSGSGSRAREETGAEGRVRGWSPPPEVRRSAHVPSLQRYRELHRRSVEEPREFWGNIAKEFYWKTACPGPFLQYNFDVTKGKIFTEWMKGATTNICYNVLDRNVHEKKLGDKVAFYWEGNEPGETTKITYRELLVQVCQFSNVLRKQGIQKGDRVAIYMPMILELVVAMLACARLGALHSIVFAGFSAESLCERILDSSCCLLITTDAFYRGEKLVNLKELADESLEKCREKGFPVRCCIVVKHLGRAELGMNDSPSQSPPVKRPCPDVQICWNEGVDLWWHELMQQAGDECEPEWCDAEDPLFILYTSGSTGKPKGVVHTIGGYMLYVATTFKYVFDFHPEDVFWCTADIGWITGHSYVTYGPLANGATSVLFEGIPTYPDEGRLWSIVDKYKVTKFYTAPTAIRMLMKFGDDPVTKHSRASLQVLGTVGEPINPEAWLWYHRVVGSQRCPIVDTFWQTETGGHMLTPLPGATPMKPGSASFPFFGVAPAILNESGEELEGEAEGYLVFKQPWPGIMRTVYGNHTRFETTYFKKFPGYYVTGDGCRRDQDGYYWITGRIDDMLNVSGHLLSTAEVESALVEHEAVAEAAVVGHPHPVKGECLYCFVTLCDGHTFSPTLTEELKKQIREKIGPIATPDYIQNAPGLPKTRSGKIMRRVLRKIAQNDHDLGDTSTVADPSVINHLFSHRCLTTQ

COc1ccc(C2C(=O)c3ccccc3C2=O)cc1 [ANISINDIONE]
Control (Rattus norvegicus [1]): 18%
Control (Mus musculus [2]): 82%
Control (Rattus norvegicus [3]): 106%
Control (Mus musculus [4]): 93%
Control (Rattus norvegicus [5]): 118%
Control (Rattus norvegicus [6]): 72%
Control (Mus musculus [7]): 79%
Control (Mus musculus [8]): 48%
Control (Mus musculus [9]): 118%
Control [10]: 114%
Control [11]: 99%
Control (Rattus norvegicus [12]): 113%
Control (Mus musculus [13]): 73%
activity at 384 h [14]: 60%
